Cav32 inh: human Cav3.2 channel inhibition, primary screen; Cav3.2-expressing cells, Fluo-4 calcium fluorescence FDSS; hits give low values; O95180; AID 449739; actives 4% (n = 100,000); B-score at 10 µM;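 active means single-dose well whose peak fluorescence ratio is a statistical outlier from its plate by either plate-standardised score or position-corrected B-score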
CYP2C9 inh: inhibitors of human CYP2C9; inhibition, % at 5 µM; actives 20% (n = 96,000); CYP2C9 Supersomes, luciferin-H conversion, luminescence;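 active means blocking of liver enzyme CYP2C9 beyond about 50% at 5 µM, limit read from the data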
CYP2C19 inhib: blocks human cytochrome P450 2C19. P33261. CYP2C19 Supersomes, luciferin-H EGE luminescence, 30 min. inhibition, % at 5 µM. actives 21% (n = 96,000). AID 778;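 active means CYP2C19 inhibition above a set limit at 5 µM in the primary screen, cut at about 50% in these data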;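 further: plate controls were negative control wells for no effect and 2.5 mM tranylcypromine positive control for full effect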
CYP2C9 act: CYP2C9 (human) activation; activation factor at 5 µM; actives 1.4% (n = 96,000); P11712; recombinant CYP2C9, luciferin-H conversion, luminescence; hits give high values; factor 1 = untreated enzyme, 0 = blocked;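 active means activation factor of 2 or more for CYP2C9 at a 5 µM dose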;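 further: 0 = sulfaphenazole-blocked wells and 1 = vehicle-only wells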
Rev-RRE block: HIV Rev-RRE protein-RNA interaction inhibition; P05866; Rev peptide-RRE RNA binding, FRET; inhibition, % at 8 µM; actives 0.79% (n = 97,000); AID 704;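 active means inhibition above the screen-wide mean plus 3 SD, cut at about 35% in these data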;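 further: 0% = median DMSO wells and 100% = median Neomycin B control wells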
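Test system – labelled RRE RNA duplex and labelled Rev peptide · Signal – fluorescein-to-Cy5 FRET, 480 nm excitation · Evaluation – % inhibition of FRET ratio versus controls · Benchmarks – DMSO low control, neomycin B high control · Incubation – 5 min RNA-compound premix plus 15 min binding step, 25 °C · Medium – HEPES pH 7.5 salt buffer with EDTA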
CYP2C19 act: cytochrome P450 2C19 (human) activation; recombinant CYP2C19, luciferin-H EGE luminescence; hits give high values; 0 = fully inhibited enzyme, 1 = untreated enzyme; activation factor at 5 µM; 96,000 tested, under 10 active;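 active means activation factor of at least 2 at 5 µM in the primary screen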;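 further: 0 = wells with 2.5 mM tranylcypromine and 1 = vehicle-only wells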
Active calls of the source: *; . = no result given. Compounds with a hit are over-represented: about 27% of the library has one in this group of screens.

SMILES | Cav32 inh | CYP2C9 inh | CYP2C19 inhib | CYP2C9 act | Rev-RRE block | CYP2C19 act
COc1cc(C(C(=O)NC(C)(C)C)N(Cc2ccc3c(c2)OCO3)C(=O)c2cnccn2)cc(OC)c1OC (stereo unspecified) | 1.79 | -26.9 | -0.9 | 1.3 | -1.6 | 1
O=C(COC(=O)C1CCC1)Nc1ccc(OC(F)F)cc1 | 0.476 | 11.7 | 86.1* | 0.9 | . | 0.1
O=C(NCc1ccccn1)C1CCC(=O)N1C1CCCCC1 (stereo unspecified) | -0.0208 | -12.0 | -3.3 | 1.1 | 7.3 | 1
Cc1cc(NC(=O)CSc2n[nH]c(CC(C)C)n2)no1 | -0.998 | 16.5 | 17.7 | 0.8 | 3.0 | 0.8
CC(C)COc1ccc(CNC(=S)NCc2ccccc2)cc1 | -5.63* | 19.2 | 7.3 | 0.8 | -2.2 | 0.9
CCC(C)(C)NC(=O)CN(C(=O)CNS(=O)(=O)c1ccc(C)cc1)c1ccc2c(c1)OCCO2 | . | 53.7* | 28.9 | 0.5 | 8.4 | 0.7
COc1ccc(OCCCC(=O)Nc2cc([N+](=O)[O-])ccc2C)cc1 | -0.124 | -155.2 | 18.8 | 2.6* | 8.6 | 0.8
CN=C(NC#N)SCC(=O)c1ccc(Cl)cc1Cl | -0.149 | 95.7* | 82.2* | 0 | -0.5 | 0.2
Cc1ccc(C(O)(COC(=O)C(C)C)COC(=O)C(C)C)c(O)c1 | -1.41 | . | . | . | . | .
Cc1ccc(NCC(O)C(O)C(O)CO)cc1C (stereo unspecified) | 1.31 | 1.4 | 0.3 | 1 | 0.1 | 1
N#Cc1cccc(NC(=O)COc2ccc(-n3ccnc3)cc2)c1 | 0.643 | 98.6* | 100.0* | 0 | 3.4 | 0
O=C(CNC(=O)c1ccc(Cl)cc1)NCCCn1ccnc1 | . | 79.4* | 85.2* | 0.2 | 4.2 | 0.1
Cc1cccc(C)c1NC(=O)CSc1nnc(-c2ccoc2C)n1CCc1ccccc1 | -1.36 | 68.3* | 69.9* | 0.3 | 1.2 | 0.3
Cc1cccc(N2CCCC2=Nc2ccc(Br)cc2C#N)c1 | 1.44 | 6.5 | 2.3 | 0.9 | 1.2 | 1
COc1ccc(OCc2ccc(C(=O)NN)cc2)cc1 | -0.131 | 69.3* | 92.1* | 0.3 | -1.2 | 0.1
COc1ccccc1NC(=O)CSc1nnc(CNC(=O)COc2ccc(Cl)cc2)o1 | -3.22 | -122.1 | 59.1* | 2.2* | 10.2 | 0.4
CCc1ccc2[nH]c(=O)c(CN(Cc3nnnn3C3CCCC3)C3CCCCC3)cc2c1 | -2.56 | 82.3* | 76.4* | 0.2 | . | 0.2
CC1(C)C(N(O)C(=O)Nc2ccc(Cl)cc2)N(c2ccc(Cl)cc2)C(=O)N1CC(=O)NN (stereo unspecified) | -1.8 | 40.6 | 35.2 | 0.6 | 11.3 | 0.6
Cn1cc(S(=O)(=O)CC(=O)Nc2ccc3c(c2)OCO3)c2ccccc21 | 0.037 | . | . | . | 9.2 | .
Cc1ccc2nc(-c3ccc(NS(C)(=O)=O)cc3)cc(-c3ccccc3)c2c1 | -0.0664 | 52.7* | 10.2 | 0.5 | 0.1 | 0.9
CCOc1ccc(-c2nnn(CC(=O)Nc3cccc(OC)c3)n2)cc1OCC | -0.0198 | 19.6 | 45.9 | 0.8 | -1.2 | 0.5
CSc1nc(-c2ccccc2)nn1S(=O)(=O)c1ccccc1 | 0.554 | . | . | . | 0.5 | .
CSc1ccccc1NC(=O)c1ccncc1 | 0.189 | -0.3 | 66.0* | 1 | 3.9 | 0.3
Cc1ccc(CCNC(=O)C2CCCN(S(=O)(=O)c3c(C)noc3/C=C/N(C)C)C2)cc1 (stereo unspecified) | -0.0998 | 69.0* | 39.0 | 0.3 | 2.0 | 0.6
O=C(Nc1ccc(O)cc1)C1CC=CCC1 (stereo unspecified) | 0.41 | 6.2 | -1.2 | 0.9 | 3.0 | 1
SMILES | Cav32 inh | CYP2C9 inh | CYP2C19 inhib | CYP2C9 act | Rev-RRE block | CYP2C19 act
C=CCn1c(SC2CCOC2=O)nc2scc(C3CC3)c2c1=O (stereo unspecified) | 0.233 | 77.3* | 82.9* | 0.2 | 3.8 | 0.2
Cc1cccc(OCCn2c(=S)[nH]c3ccccc32)c1 | -3.76 | . | . | . | -0.8 | .
CSc1ccc(CN2CCC(O)CC2)cc1 | . | . | . | . | 10.4 | .
CCOC(=O)Cc1csc(NC(=O)CC(C)(C)C)n1 | -0.0962 | -1.1 | 3.2 | 1 | -1.9 | 1
CC(C)NC(=O)CSc1nnc(-c2ccc(C(C)(C)C)cc2)n1C | 0.0213 | . | . | . | -7.8 | .
O=c1[nH]c(SCc2nc3c(cnn3-c3ccccc3)c(=O)[nH]2)nc2ccccc12 | 0.0538 | 43.8 | 41.1 | 0.6 | 8.6 | 0.6
C=CCc1ccc(OCCOCCOc2ccccc2[N+](=O)[O-])c(OC)c1 | -4.61* | 76.6* | 85.1* | 0.2 | 12.9 | 0.1
COc1ccc(CCNC(=O)c2nn(C)cc2Cl)cc1 | 0.0273 | 3.1 | 70.1* | 1 | 3.5 | 0.3
CCn1c(C(=O)N2CCC(C(=O)N3CCN(c4ccccn4)CC3)CC2)cc2sccc21 | 1.43 | -60.2 | 65.2* | 1.6 | 0.8 | 0.3
COc1ccc(OC)c(N(CC(=O)Nc2cccnc2)S(C)(=O)=O)c1 | 0.373 | 32.6 | 55.7* | 0.7 | 4.2 | 0.4
Cc1cc(C)nc(SCC(=O)N/N=C\c2sccc2C)n1 | -2.26 | 20.3 | 55.2* | 0.8 | -1.1 | 0.4
Cc1ccc(-c2csc(NC(=O)c3cccc([N+](=O)[O-])c3)n2)cc1 | -0.292 | -9.7 | -8.3 | 1.1 | 0.2 | 1.1
c1ccc(CSc2nnc(-c3cccs3)o2)cc1 | -3.49 | 28.4 | 39.3 | 0.7 | 3.9 | 0.6
CCn1c(=O)n(CC(=O)Nc2cc(OC)c(OC)c(OC)c2)c(=O)c2ccccc21 | 0.13 | 17.7 | 18.9 | 0.8 | 1.6 | 0.8
CCCN(CCC)C(=O)C1CCN(c2cc(C)nc3c(-c4ccc(OC)c(OC)c4)c(C)nn23)CC1 | -1.44 | 51.3* | 48.3 | 0.5 | 5.9 | 0.5
CCOC(=O)c1ccc2nc(NC(=O)c3ccco3)sc2c1 | 1.37 | . | . | . | 1.7 | .
O=S(=O)(c1ccccc1)n1nc(-c2ccccc2)nc1NCc1ccco1 | -4.52* | 39.8 | 29.1 | 0.6 | 11.5 | 0.7
COc1ccc(N(CC(=O)NC2CCCCC2)S(=O)(=O)c2cccnc2)cc1 | 0.128 | 64.9* | 53.2* | 0.4 | 4.7 | 0.5
CCn1c2ccccc2c2nnc(SCC(=O)Nc3ncccn3)nc21 | 0.00578 | -0.5 | 3.3 | 1 | . | 1
Clc1ccc(Cn2ncc3c(NCCN4CCOCC4)ncnc32)cc1 | 0.438 | 25.2 | 27.7 | 0.7 | 6.5 | 0.7
Cc1ccc(C(=O)OCC(=O)Nc2ccccc2)cc1NC(=O)c1ccco1 | 0.535 | 15.0 | 25.8 | 0.8 | 3.8 | 0.7
O=C1CSC(c2ccc(F)cc2)N1c1nnc(C23CC4CC(CC(C4)C2)C3)s1 (stereo unspecified) | 0.26 | 42.5 | 40.8 | 0.6 | 2.8 | 0.6
Cc1cc2ncn(-c3ncnc4sc5c(c34)CCCC5)c2cc1C | -5.7* | 65.9* | 82.8* | 0.3 | 6.2 | 0.2
COc1cc2c(cc1OC)C(c1cccs1)CC(=O)N2 (stereo unspecified) | 0.7 | 3.7 | -10.4 | 1 | 7.4 | 1.1
